Data on ten compounds can be found in ChEMBL document CHEMBL1165965, “Synthesis and structure-activity relationships of 1,2,3,4-tetrahydropyrido[2,3-b]pyrazines as potent and selective inhibitors of the anaplastic lymphoma kinase” (Bioorg Med Chem, 2010).

As usually defined, the inhibition is the percentage by which the read-out fell short of the control. Low values mean a response near the control, high ones a response far below the control.

For assay [1], the target named is T1, Ephrin type-B receptor 3 (Homo sapiens) (UniProt P54753).
T1 sequence (whole entry): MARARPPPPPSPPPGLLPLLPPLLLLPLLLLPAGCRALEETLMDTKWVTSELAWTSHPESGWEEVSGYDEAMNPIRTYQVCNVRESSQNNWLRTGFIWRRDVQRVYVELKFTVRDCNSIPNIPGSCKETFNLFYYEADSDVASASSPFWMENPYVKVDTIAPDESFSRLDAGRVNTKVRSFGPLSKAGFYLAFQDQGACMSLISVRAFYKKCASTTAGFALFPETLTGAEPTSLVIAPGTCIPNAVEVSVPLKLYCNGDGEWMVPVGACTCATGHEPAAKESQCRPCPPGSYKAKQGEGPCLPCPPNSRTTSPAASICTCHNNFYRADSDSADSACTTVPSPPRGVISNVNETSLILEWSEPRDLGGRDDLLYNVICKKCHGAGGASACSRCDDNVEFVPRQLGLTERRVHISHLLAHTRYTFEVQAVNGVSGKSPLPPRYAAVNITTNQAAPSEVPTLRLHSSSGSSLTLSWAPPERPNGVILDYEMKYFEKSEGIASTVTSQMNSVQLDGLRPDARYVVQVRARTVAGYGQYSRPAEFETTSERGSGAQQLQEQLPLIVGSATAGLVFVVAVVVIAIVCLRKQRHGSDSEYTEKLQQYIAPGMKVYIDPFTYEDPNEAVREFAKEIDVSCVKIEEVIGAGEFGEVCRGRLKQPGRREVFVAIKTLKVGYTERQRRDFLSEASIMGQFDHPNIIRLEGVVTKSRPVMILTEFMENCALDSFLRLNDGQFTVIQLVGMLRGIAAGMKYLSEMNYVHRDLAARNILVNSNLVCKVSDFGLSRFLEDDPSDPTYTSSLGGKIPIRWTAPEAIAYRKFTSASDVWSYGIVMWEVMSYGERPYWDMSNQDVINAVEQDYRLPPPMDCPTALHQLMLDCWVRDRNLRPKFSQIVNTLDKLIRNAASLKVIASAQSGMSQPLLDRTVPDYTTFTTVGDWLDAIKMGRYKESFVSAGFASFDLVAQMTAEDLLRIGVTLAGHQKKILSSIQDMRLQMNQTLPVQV
The assay is described as follows: Inhibition of EPHB3 at 1 uM. The essentials:
(§1)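 Single-concentration screen using Ambit Bioscience KINOMEscan technology across a panel of 250–400 kinases. Per-kinase inhibition from this screen was summarized as S(90), the fraction of kinases inhibited by more than 90%.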

Assay [2] has as its target T2, Homeodomain-interacting protein kinase 4 (Homo sapiens) (UniProt Q8NE63).
T2 sequence (whole entry): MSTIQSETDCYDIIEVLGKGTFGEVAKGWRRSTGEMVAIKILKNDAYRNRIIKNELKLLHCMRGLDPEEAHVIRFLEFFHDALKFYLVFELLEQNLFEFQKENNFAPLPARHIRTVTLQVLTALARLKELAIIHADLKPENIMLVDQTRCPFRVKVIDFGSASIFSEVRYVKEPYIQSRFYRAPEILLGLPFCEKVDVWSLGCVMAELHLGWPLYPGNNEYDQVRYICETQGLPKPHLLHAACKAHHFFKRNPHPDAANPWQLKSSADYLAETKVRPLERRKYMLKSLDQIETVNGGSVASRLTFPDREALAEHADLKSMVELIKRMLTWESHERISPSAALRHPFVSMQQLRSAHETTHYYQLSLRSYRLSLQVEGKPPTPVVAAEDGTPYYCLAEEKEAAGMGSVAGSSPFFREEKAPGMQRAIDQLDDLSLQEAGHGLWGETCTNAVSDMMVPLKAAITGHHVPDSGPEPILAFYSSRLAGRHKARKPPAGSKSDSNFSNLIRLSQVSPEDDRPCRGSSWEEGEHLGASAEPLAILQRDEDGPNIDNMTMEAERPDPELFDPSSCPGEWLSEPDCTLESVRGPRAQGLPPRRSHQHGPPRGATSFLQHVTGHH
Nature of the assay: Inhibition of HIPK4 at 1 uM.

Assay [3] deals with T3, Receptor-type tyrosine-protein kinase FLT3 (Homo sapiens), P36888 [N841I].
T3 sequence (whole entry): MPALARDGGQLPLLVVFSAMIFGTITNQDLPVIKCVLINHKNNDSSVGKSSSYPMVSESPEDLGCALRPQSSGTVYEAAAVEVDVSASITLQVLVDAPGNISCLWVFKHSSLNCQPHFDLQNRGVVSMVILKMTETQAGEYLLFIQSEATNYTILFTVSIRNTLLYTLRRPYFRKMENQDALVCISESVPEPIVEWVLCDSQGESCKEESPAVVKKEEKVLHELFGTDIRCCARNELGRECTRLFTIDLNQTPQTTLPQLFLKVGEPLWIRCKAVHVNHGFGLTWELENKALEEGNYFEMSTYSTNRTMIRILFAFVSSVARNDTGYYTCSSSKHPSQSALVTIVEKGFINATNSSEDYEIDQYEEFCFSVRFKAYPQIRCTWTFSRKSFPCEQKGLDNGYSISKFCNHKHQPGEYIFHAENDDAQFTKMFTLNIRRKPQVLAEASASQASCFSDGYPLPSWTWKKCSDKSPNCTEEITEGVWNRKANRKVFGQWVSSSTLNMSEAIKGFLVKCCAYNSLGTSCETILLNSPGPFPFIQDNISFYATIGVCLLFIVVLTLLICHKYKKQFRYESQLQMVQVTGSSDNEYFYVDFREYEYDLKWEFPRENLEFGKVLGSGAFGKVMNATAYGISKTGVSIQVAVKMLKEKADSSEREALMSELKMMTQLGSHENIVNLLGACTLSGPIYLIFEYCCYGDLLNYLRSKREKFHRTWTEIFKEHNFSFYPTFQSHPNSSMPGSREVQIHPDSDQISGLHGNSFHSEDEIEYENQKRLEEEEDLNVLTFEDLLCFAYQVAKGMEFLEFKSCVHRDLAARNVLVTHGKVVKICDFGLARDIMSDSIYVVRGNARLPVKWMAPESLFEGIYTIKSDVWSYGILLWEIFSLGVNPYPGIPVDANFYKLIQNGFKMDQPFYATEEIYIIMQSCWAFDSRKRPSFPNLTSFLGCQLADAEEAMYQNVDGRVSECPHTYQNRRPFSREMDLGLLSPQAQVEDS
Nature of the assay: Inhibition of FLT3 N841I mutant at 1 uM. An outline of the steps:
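Single-concentration screen on the Ambit KINOMEscan platform, run against a panel of 250–400 kinases. Per-kinase inhibition was also summarized as S(90), the fraction of kinases inhibited by more than 90%.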

For assay [4], the target named is Casein kinase I isoform delta (Homo sapiens) (UniProt P48730). Nature of the assay: Inhibition of CSNK1D at 1 uM. The essentials:
as §1

For assay [5], the target named is Serine/threonine-protein kinase tousled-like 2 (Homo sapiens) (UniProt Q86UE8). The assay is described as follows: Inhibition of TLK2 at 1 uM.
Sequence of Serine/threonine-protein kinase tousled-like 2 (Homo sapiens) (Q86UE8 whole entry, looked up): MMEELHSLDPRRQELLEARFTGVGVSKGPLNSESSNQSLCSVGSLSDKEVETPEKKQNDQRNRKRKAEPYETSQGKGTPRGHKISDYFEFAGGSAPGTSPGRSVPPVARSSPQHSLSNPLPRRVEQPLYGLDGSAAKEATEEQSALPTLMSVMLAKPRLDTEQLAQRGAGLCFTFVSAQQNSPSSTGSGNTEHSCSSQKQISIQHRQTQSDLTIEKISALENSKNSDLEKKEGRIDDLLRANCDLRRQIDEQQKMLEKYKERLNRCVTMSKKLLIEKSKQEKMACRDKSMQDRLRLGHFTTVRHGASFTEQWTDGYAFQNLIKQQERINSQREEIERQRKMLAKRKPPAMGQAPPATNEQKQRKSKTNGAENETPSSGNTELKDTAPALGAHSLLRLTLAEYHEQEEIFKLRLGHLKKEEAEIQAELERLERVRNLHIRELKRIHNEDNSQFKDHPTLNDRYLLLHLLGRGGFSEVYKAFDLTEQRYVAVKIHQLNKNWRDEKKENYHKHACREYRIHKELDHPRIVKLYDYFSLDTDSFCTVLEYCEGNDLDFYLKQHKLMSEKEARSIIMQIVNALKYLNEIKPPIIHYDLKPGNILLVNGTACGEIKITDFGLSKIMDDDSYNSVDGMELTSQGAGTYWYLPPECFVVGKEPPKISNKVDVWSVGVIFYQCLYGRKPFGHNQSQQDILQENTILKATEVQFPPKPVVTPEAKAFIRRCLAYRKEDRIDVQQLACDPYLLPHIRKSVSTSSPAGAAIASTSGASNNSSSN

Sequence of Casein kinase I isoform delta (Homo sapiens) (P48730 whole entry, looked up, canonical isoform): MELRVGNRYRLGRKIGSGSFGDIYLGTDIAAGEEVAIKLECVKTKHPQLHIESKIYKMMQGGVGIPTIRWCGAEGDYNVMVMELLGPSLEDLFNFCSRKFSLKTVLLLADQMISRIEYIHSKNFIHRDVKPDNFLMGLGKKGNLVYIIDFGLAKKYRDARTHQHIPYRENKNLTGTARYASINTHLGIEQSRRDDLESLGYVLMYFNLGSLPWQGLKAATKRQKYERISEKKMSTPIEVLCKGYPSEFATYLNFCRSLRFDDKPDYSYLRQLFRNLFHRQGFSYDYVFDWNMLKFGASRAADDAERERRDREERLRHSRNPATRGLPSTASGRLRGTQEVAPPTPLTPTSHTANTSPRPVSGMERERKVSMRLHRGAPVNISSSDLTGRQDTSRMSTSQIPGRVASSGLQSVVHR

`FC(F)(F)c1ccc(Cl)cc1CN1CCNc2ncc(-c3ccnc(N4CCNCC4)c3)cc21`: the inhibition in assay [1] is less than 50%; in assay [2] it was less than 50%; in assay [3], 100%; in assay [4], less than 50%; in assay [5], less than 50%.

Consider `CN1CCN(c2ccc(-c3cnc4c(c3)N(Cc3cc(F)ccc3F)CCN4)cn2)CC1`, for which the inhibition in assay [1] was less than 50%; in assay [2] it was less than 50%; in assay [3], 84.6%; in assay [4], less than 50%; in assay [5], less than 50%.

Regarding `CN1CCN(c2ccc(-c3cnc4c(c3)N(Cc3cc(Cl)ccc3Cl)CCN4)cn2)CC1`, the inhibition in assay [1] is less than 50%; in assay [2], less than 50%; in assay [3] it was 93%; in assay [4], less than 50%; in assay [5] it was less than 50%.

Take `O=C(O)c1ccc(-c2cnc3c(c2)N(Cc2cc(Cl)ccc2C(F)(F)F)CCN3)cc1`: the inhibition in assay [1], in assay [3], in assay [4] and in assay [5] was less than 50% throughout.

In the case of `CN1CCN(c2ccc(-c3cnc4c(c3)N(Cc3cc(Cl)ccc3C(F)(F)F)CCN4)cn2)CC1`, the inhibition in assay [1], in assay [2], in assay [3], in assay [4] and in assay [5] was less than 50% in each case.

`COC1CCN(C(=O)c2ccc(-c3cnc4c(c3)N(Cc3cc(Cl)ccc3C(F)(F)F)CCN4)cc2)CC1`: the inhibition in assay [1], in assay [3], in assay [4] and in assay [5] was less than 50% each time.

`O=C(c1ccc(-c2cnc3c(c2)N(Cc2cc(Cl)ccc2C(F)(F)F)CCN3)cc1)N1CCC(N2CCCC2)CC1`: the inhibition in assay [1] was less than 50%; in assay [3], 96.1%; in assay [4], less than 50%; in assay [5], less than 50%.

On to `CN1CCN(c2ccc(-c3cnc4c(c3)N(Cc3c(F)ccc(F)c3Cl)CCN4)cn2)CC1`, for which the inhibition is less than 50% in assay [1]; less than 50% in assay [2]; 83% in assay [3]; less than 50% in assay [4]; less than 50% in assay [5].

Turning to `O=C(c1ccc(-c2cnc3c(c2)N(Cc2cc(Cl)ccc2C(F)(F)F)CCN3)cc1)N1CCCCC1`, the inhibition in assay [1], in assay [3], in assay [4] and in assay [5] was less than 50% throughout.

Regarding `CC(=O)N1CCN(c2cc(-c3cnc4c(c3)N(Cc3cc(Cl)ccc3C(F)(F)F)CCN4)ccn2)CC1`, the inhibition was less than 50% in assay [1]; less than 50% in assay [2]; 92% in assay [3]; less than 50% in assay [4]; less than 50% in assay [5].
